For assay [1], the target named is Phosphatidylinositol 4,5-bisphosphate 3-kinase catalytic subunit alpha isoform (Homo sapiens, UniProt P42336). Description: Inhibition of recombinant human PI3Kalpha using PIP2 as substrate incubated for 1 hr by kinase-glo assay. On the technique in general: In Kinase-Glo more light means more ATP remaining.
The target of the next assay is Histone deacetylase 1 (Homo sapiens, UniProt Q13547). The assay can be described thus: Inhibition of recombinant C-terminal His/FLAG-tagged HDAC1 (unknown origin) expressed in baculovirus infected Sf9 insect cells using Ac-peptide as substrate preincubated for 15 mins followed by substrate addition and measured after 1 hr.
Chain of Histone deacetylase 1 (Q13547 whole entry): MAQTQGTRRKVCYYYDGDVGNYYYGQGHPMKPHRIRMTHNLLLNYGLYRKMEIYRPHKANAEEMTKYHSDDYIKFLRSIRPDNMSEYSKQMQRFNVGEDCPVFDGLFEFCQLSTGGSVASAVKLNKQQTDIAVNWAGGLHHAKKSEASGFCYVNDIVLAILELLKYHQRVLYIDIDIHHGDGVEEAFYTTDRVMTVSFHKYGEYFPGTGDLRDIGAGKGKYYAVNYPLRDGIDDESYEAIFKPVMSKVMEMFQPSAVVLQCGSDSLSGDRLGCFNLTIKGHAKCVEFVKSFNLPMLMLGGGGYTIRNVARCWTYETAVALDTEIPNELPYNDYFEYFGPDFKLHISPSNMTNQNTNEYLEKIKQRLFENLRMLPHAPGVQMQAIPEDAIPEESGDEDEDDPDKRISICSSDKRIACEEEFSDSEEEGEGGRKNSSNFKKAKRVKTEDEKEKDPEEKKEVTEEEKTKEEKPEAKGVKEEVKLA
Assay [2] deals with HCT-116. Description: Antiproliferative activity against human HCT116 cells after 96 hrs by MTT assay. Format: functional, cell-based. The settings on record: HCT-116, 96 h.
Assay [3] concerns HCT-116. Description: Induction of apoptosis in human HCT116 cells assessed as early apoptotic cells at 500 nM after 48 hrs by Annexin V-FITC/propidium iodide staining-based flow cytometric analysis (reference value: 1.33%). Format: functional. (Flow cytometry measures light scatter and fluorescence of single cells or particles in a stream.)
In assay [4] the test system is HCT-116. Description: Induction of cell cycle arrest in human HCT116 cells assessed as accumulation at G2/M phase at 500 nM after 24 hrs by propidium iodide/RNase staining-based FACS analysis. The class given is functional. The method, boiled down:
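HCT116 cells cultured overnight in 6-well plates, exposed to compound at various concentrations for 24 h; FxCycle PI/RNase staining and flow cytometry for cell cycle phase distribution.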

The subject of assay [5] is HCT-116. The assay can be described thus: Induction of apoptosis in human HCT116 cells assessed as live cells at 500 nM after 48 hrs by Annexin V-FITC/propidium iodide staining-based flow cytometric analysis (reference value: 89.6%). Format: functional.
The test system of assay [6] is HCT-116. Description: Induction of apoptosis in human HCT116 cells assessed as necrotic cells at 500 nM after 48 hrs by Annexin V-FITC/propidium iodide staining-based flow cytometric analysis (reference value: 5.23%). The class given is functional.
For assay [7], the system named is HCT-116. The assay can be described thus: Induction of apoptosis in human HCT116 cells assessed as late apoptotic cells at 500 nM after 48 hrs by Annexin V-FITC/propidium iodide staining-based flow cytometric analysis (reference value: 3.87%). The class given is functional.
For the next assay, the system named is HCT-8. Description: Antiproliferative activity against human HCT8 cells after 96 hrs by MTT assay. Format: functional, cell-based. The settings on record: HCT-8, 96 h.
The next assay concerns DU-145. Description: Antiproliferative activity against human DU145 cells after 96 hrs by MTT assay. The class given is functional, cell-based. The conditions noted are these: DU-145, 96 h. A general note: Tetrazolium assays rely on reduction of a dye to a coloured formazan, in cell work by metabolically active cells.
For a further assay, the system named is NCI-H460. Description: Antiproliferative activity against human NCI-H460 cells after 96 hrs by MTT assay. The class given is functional, cell-based. The conditions noted are these: NCI-H460, 96 h.
Another assay concerns Huh-7. Description: Antiproliferative activity against human HuH7 cells after 96 hrs by MTT assay. Format: functional, cell-based. The settings on record: Huh-7, 96 h.
The subject of the next assay is Bel-7402. Description: Antiproliferative activity against human Bel7402 cells after 96 hrs by MTT assay. Format: functional, cell-based. The conditions noted are these: Bel-7402, 96 h.
In the next assay the test system is MDA-MB-453. Description: Antiproliferative activity against human MDA-MB-453 cells after 96 hrs by MTT assay. Format: functional, cell-based. The settings on record: MDA-MB-453, 96 h.
A further assay deals with MCF7. The assay can be described thus: Antiproliferative activity against human MCF7 cells after 96 hrs by MTT assay. The class given is functional, cell-based. The conditions noted are these: MCF7, 96 h.
A further assay concerns Capan-2. Description: Antiproliferative activity against human Capan2 cells after 96 hrs by MTT assay. Format: functional, cell-based. The conditions noted are these: Capan-2, 96 h.
The subject of another assay is NCI-H1299. Description: Antiproliferative activity against human NCI-H1299 cells after 96 hrs by MTT assay. The conditions noted are these: NCI-H1299, 96 h. Format: functional, cell-based.
A further assay concerns SW1990. Description: Antiproliferative activity against human SW1990 cells after 96 hrs by MTT assay. Format: functional, cell-based. The conditions noted are these: SW1990, 96 h.
The test system of a further assay is HepG2. The assay can be described thus: Antiproliferative activity against human HepG2 cells after 96 hrs by MTT assay. The class given is functional, cell-based. The settings on record: HepG2, 96 h.
A further assay has as its system K562. Description: Antiproliferative activity against human K562 cells after 96 hrs by MTT assay. The settings on record: K562, 96 h. Format: functional, cell-based.
A further assay concerns HGC-27. The assay can be described thus: Antiproliferative activity against human HGC27 cells after 96 hrs by MTT assay. Format: functional, cell-based. The settings on record: HGC-27, 96 h.
Another assay deals with U-87 MG. Description: Antiproliferative activity against human U87 cells after 96 hrs by MTT assay. The class given is functional, cell-based, U-87MG ATCC.

Structures are written as SMILES. Activity calls are given as the source filed them. The rule behind the calls is not given here.

Chain of Phosphatidylinositol 4,5-bisphosphate 3-kinase catalytic subunit alpha isoform (P42336 whole entry, canonical isoform): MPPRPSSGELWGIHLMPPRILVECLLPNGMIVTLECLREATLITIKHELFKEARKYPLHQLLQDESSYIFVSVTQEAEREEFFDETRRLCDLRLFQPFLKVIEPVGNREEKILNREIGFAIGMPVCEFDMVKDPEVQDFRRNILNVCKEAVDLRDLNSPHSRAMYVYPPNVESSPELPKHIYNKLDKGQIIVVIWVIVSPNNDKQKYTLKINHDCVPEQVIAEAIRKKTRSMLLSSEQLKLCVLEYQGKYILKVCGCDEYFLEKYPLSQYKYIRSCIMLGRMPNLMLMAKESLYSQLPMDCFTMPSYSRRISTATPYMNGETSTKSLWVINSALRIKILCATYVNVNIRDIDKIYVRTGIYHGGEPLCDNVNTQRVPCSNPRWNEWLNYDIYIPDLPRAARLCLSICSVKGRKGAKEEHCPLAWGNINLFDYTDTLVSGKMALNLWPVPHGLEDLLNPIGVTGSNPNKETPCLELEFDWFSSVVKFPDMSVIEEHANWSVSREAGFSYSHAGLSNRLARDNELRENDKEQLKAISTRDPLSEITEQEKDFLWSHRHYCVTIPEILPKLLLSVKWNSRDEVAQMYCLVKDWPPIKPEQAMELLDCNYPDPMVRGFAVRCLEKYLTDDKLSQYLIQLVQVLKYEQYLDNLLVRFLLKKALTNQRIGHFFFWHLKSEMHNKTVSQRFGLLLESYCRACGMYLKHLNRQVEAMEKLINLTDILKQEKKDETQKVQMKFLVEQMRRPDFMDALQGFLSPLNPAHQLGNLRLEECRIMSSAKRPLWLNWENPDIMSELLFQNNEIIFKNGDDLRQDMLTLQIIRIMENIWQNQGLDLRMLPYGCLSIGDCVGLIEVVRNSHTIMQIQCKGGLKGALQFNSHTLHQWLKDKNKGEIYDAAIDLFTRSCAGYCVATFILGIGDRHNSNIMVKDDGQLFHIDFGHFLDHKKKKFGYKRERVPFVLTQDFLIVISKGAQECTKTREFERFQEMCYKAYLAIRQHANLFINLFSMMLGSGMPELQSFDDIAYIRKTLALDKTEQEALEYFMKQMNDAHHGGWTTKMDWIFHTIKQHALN

In general, IC50 refers to the concentration at which inhibition is half-maximal. As for `COc1ncc(-c2cc(OCCCCCCCCC(=O)NO)c3ncnc(C)c3c2)cc1NS(C)(=O)=O`, the IC50 was 4 nM in assay [1], 4.9 nM on Histone deacetylase 1 and 11000 nM with HCT-116 [2].
For `COc1ccc(-c2cc(OCCCN(C)c3ncc(C(=O)NO)cn3)c3ncnc(C)c3c2)cn1` the same measures were 213 nM, 2.5 nM and 100 nM.
For `CCN(CCOc1cc(-c2cnc(OC)c(F)c2)cc2c(C)ncnc12)c1ncc(C(=O)NO)cn1` the same measures were 72 nM, 2.6 nM and 39 nM.
As to `COc1ncc(-c2cc(OCCCCCCCCC(=O)NO)c3ncnc(C)c3c2)cc1F`, the values for the 50% inhibitory concentration (IC50) (in [1]; at Histone deacetylase 1; with HCT-116 [2]) were 116 nM, 2.2 nM and 580 nM, respectively.
For `COc1ncc(-c2cc(OCCCN(C)c3ncc(C(=O)NO)cn3)c3ncnc(C)c3c2)cc1NS(=O)(=O)c1ccc(F)cc1F` the same measures were 1.1 nM, 11 nM and 2900 nM.
For `COc1ncc(-c2cc(OCCCCN(C)c3ncc(C(=O)NO)cn3)c3ncnc(C)c3c2)cc1F` the same measures were 48 nM, 3.3 nM and 250 nM.
For `COc1ncc(-c2cc(OCCCCNc3ncc(C(=O)NO)cn3)c3ncnc(C)c3c2)cc1F` the same measures were 41 nM, 11 nM and 9300 nM.
Regarding `COc1ncc(-c2cc(OCCCC(=O)NO)c3ncnc(C)c3c2)cc1NS(=O)(=O)c1ccc(F)cc1F`, the IC50 in assay [1] is 1.3 nM; on Histone deacetylase 1, 37 nM; with HCT-116 [2], over 10000 nM.
For `CCN(CCOc1cc(-c2ccc(OC)nc2)cc2c(C)ncnc12)c1ncc(C(=O)NO)cn1` the same measures were 195 nM, 2.1 nM and 22 nM.
As for `COc1ncc(-c2cc(OCCCCCCCCC(=O)NO)c3ncnc(C)c3c2)cc1NS(=O)(=O)c1ccc(F)cc1F`, the figures for the IC50 (in assay [1]; at Histone deacetylase 1; in the assay on HCT-116 [2]) were 0.9 nM, 8.9 nM and 4000 nM, respectively.
For `COc1ncc(-c2cc(OCCN(C)c3ncc(C(=O)NO)cn3)c3ncnc(C)c3c2)cc1NS(=O)(=O)c1ccc(F)cc1F` the same measures were 1.8 nM, 1.7 nM and 530 nM.
Turning to `COc1ncc(-c2cc(OCCCN(C)c3ncc(C(=O)NO)cn3)c3ncnc(C)c3c2)cc1F`, the IC50 in [1] turned out to be 94 nM; on Histone deacetylase 1, 2.4 nM; in the assay with HCT-116 [2] it was 82 nM.
For `COc1ncc(-c2cc(OCCCCCC(=O)NO)c3ncnc(C)c3c2)cc1F` the same measures were 30 nM, 37 nM and 1200 nM.
For the molecule `COc1ncc(-c2cc(OCCN(c3ncc(C(=O)NO)cn3)C(C)C)c3ncnc(C)c3c2)cc1F`, the results for the IC50 (in assay [1]; on Histone deacetylase 1; in the assay with HCT-116 [2]) were 43 nM, 2 nM and 96 nM, respectively.
With `COc1ncc(-c2cc(OCCCCCCC(=O)NO)c3ncnc(C)c3c2)cc1NS(=O)(=O)c1ccc(F)cc1F`, the results for the IC50 (in assay [1]; on Histone deacetylase 1; with HCT-116 [2]) were 0.69 nM, 6.3 nM and 7200 nM, respectively.
As to `COc1ccc(-c2cc(OCCCCCCCC(=O)NO)c3ncnc(C)c3c2)cn1`, the IC50 in assay [1] came to 143 nM; at Histone deacetylase 1 it was 3.7 nM; in the assay on HCT-116 [2] it was 800 nM.
Take `COc1ncc(-c2cc(OCCCCCCC(=O)NO)c3ncnc(C)c3c2)cc1NS(C)(=O)=O`: the half-inhibitory concentration (IC50) in assay [1] was determined as 2.3 nM; on Histone deacetylase 1, 1.3 nM; in the assay on HCT-116 [2], 37000 nM.
For `COc1ncc(-c2cc(OCCCNc3ncc(C(=O)NO)cn3)c3ncnc(C)c3c2)cc1F` the same measures were 43 nM, 4 nM and 2100 nM.
For `COc1ccc(-c2cc(OCCCCC(=O)NO)c3ncnc(C)c3c2)cn1` the same measures were 51 nM, 84 nM and 1400 nM.
For `COc1ncc(-c2cc(OCCCCCC(=O)NO)c3ncnc(C)c3c2)cc1NS(=O)(=O)c1ccc(F)cc1F` the same measures were 0.66 nM, 39 nM and 540 nM.
With `COc1ncc(-c2cc(OCCCCCCCC(=O)NO)c3ncnc(C)c3c2)cc1NS(C)(=O)=O`, the values for the half-maximal inhibitory concentration (IC50) (in assay [1]; on Histone deacetylase 1; with HCT-116 [2]) were 3.9 nM, 2.1 nM and 3400 nM, respectively.
In the case of `O=C(CCCCCCC(=O)Nc1ccccc1)NO` [VORINOSTAT], the Activity with HCT-116 [3] was 2.72%; in the assay with HCT-116 [5], 87.7%; in the assay on HCT-116 [6] it was 4.33%; with HCT-116 [7], 5.21%. For the same molecule, the result in the assay with HCT-116 [4] was Active.
Take `COc1ccc(-c2cc(OCCCC(=O)NO)c3ncnc(C)c3c2)cn1`: the IC50 in [1] was 73 nM; on Histone deacetylase 1, 91 nM; in the assay on HCT-116 [2] it was over 10000 nM.
For `COc1ccc(-c2cc(OCCN(c3ncc(C(=O)NO)cn3)C(C)C)c3ncnc(C)c3c2)cn1` the same measures were 82 nM, 1.6 nM and 39 nM.
Take `COc1ccc(-c2cc(OCCCCCC(=O)NO)c3ncnc(C)c3c2)cn1`: the IC50 in [1] turned out to be 58 nM; on Histone deacetylase 1, 30 nM; in the assay on HCT-116 [2], 540 nM.
As for `COc1ccc(-c2nc(N3CCOCC3)c3sc(CN(C)c4ncc(C(=O)NO)cn4)cc3n2)cn1` [FIMEPINOSTAT], the IC50 in the assay with HCT-8 was found to be 5 nM; in the assay with DU-145, 560 nM; with NCI-H460, 150 nM; with Huh-7, 560 nM; in the assay on Bel-7402, 13 nM; in the assay with MDA-MB-453, 9 nM. Moreover, the half-maximal inhibitory concentration (IC50) with HCT-116 [2] came to 5 nM; in the assay on MCF7 it was 41 nM; in the assay with Capan-2, 7 nM; in the assay with NCI-H1299, 25 nM; in the assay with SW1990, 180 nM; in the assay with HepG2, 15 nM. In addition, the IC50 in the assay on K562 is 280 nM; in the assay with HGC-27 it was 41 nM; with U-87 MG it was 7 nM.
With `COc1ncc(-c2cc(OCCCCCCCC(=O)NO)c3ncnc(C)c3c2)cc1NS(=O)(=O)c1ccc(F)cc1F`, the IC50 in assay [1] was 0.63 nM; on Histone deacetylase 1, 1.8 nM; with HCT-116 [2] it was 1500 nM.
For `COc1ncc(-c2cc(OCCCCC(=O)NO)c3ncnc(C)c3c2)cc1NS(=O)(=O)c1ccc(F)cc1F` the same measures were 0.6 nM, 303 nM and 350 nM.
For `COc1ccc(-c2cc(OCC(=O)NO)c3ncnc(C)c3c2)cn1` the same measures were 68 nM, 166 nM and over 10000 nM.
For `COc1ccc(-c2cc(OCCCCCCCCC(=O)NO)c3ncnc(C)c3c2)cn1` the same measures were 162 nM, 3 nM and 760 nM.
On to `COc1ncc(-c2cc(OCCCCCC(=O)NO)c3ncnc(C)c3c2)cc1NS(C)(=O)=O`, for which the figures for the IC50 (in assay [1]; at Histone deacetylase 1; in the assay on HCT-116 [2]) were 5.1 nM, 42 nM and over 10000 nM, respectively.
For `COc1ncc(-c2cc(OCCCCCCCC(=O)NO)c3ncnc(C)c3c2)cc1F` the same measures were 54 nM, 3.3 nM and 1400 nM.
For `COc1ncc(-c2cc(OCCN(C)c3ncc(C(=O)NO)cn3)c3ncnc(C)c3c2)cc1F` the same measures were 73 nM, 1.3 nM and 30 nM.
For `COc1ncc(-c2cc(OCCNc3ncc(C(=O)NO)cn3)c3ncnc(C)c3c2)cc1F` the same measures were 43 nM, 5.3 nM and 4600 nM.

These data come from ChEMBL document CHEMBL4311940, “Design, Synthesis, and Biological Evaluation of 4-Methyl Quinazoline Derivatives as Anticancer Agents Simultaneously Targeting Phosphoinositide 3-Kinases and Histone Deacetylases” (J Med Chem, 2019).
